Experimental data reported in ChEMBL document CHEMBL2424517, “Eunicellin-based diterpenoids from the Formosan soft coral Klyxum molle with inhibitory activity on superoxide generation and elastase release by neutrophils” (J Nat Prod, 2013).

Columns and labels:
[1] = Antiinflammatory activity in human neutrophils assessed as inhibition of fMLP/CB-induced superoxide anion generation incubated for 5 mins prior to fMLP/CB challenge; format: functional, cell-based; details: Neutrophil
Summary of the method: (§1)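 Neutrophils from healthy adult donors (20−30 y), enriched by dextran sedimentation, Ficoll Hypaque centrifugation and hypotonic lysis, held in Ca2+-free HBSS pH 7.4 at 4 °C. Cells (6 × 10^5/mL) with ferricytochrome c 0.5 mg/mL and Ca2+ 1 mM, 37 °C 2 min, DMSO control. CB 1 μg/mL 3 min, then fMLP 100 nM 10 min. O2•− read as SOD-inhibitable cytochrome c reduction. Mean ± SEM, n = 3 or 4.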

[2] = Antiinflammatory activity in human neutrophils assessed as inhibition of fMLP/CB-induced elastase release at 10 uM incubated for 5 mins prior to fMLP/CB challenge; format: functional; details: Neutrophil
Summary of the method: (§2)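 Donor neutrophils (healthy adults, 20−30 y), purified by dextran sedimentation, Ficoll Hypaque and hypotonic lysis, kept in Ca2+-free HBSS pH 7.4 at 4 °C. Cells at 6 × 10^5/mL with MeO-Suc-Ala-Ala-Pro-Val-p-nitroanilide 100 μM as elastase substrate, equilibrated 37 °C 2 min before compound addition. Mean ± SEM, n = 3 or 4.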

[3] = Antiinflammatory activity in human neutrophils assessed as inhibition of fMLP/CB-induced superoxide anion generation at 10 uM incubated for 5 mins prior to fMLP/CB challenge; format: functional; details: Neutrophil; summary of the method: as §1
[4] = Antiinflammatory activity in human neutrophils assessed as inhibition of fMLP/CB-induced elastase release incubated for 5 mins prior to fMLP/CB challenge; format: functional, cell-based; details: Neutrophil; summary of the method: as §2
[5] = tested on: K562; test: Cytotoxicity against human K562 cells after 6 hrs by Alamar Blue assay; format: functional; details: K562, 6 h, read-out: ED50 (the source's name)
[6] = tested on: MOLT-4; test: Cytotoxicity against human MOLT4 cells after 6 hrs by Alamar Blue assay; format: functional; details: MOLT-4, 6 h, read-out: ED50 (the source's name)
[7] = tested on: T47D; test: Cytotoxicity against human T47D cells after 3 hrs by Alamar Blue assay; format: functional; details: read-out: ED50 (the source's name)

**Q.** Which results are given for CC(=O)O[C@H]1[C@H](C(C)C)[C@@H]2[C@@H]([C@H]3C[C@](C)(O)[C@H](O)CC[C@@](C)(OC(C)=O)[C@@H]2O3)[C@](O)(CCl)[C@H]1OC(C)=O?
**A.** IC50 [1]: > 10 µM; inhibition at 10 µM [2]: 7.3%; inhibition at 10 µM [3]: 5.02%; IC50 [4]: > 10 µM

**Q.** With C=C1[C@H]2[C@@H]([C@@H](C(C)C)[C@H](O)[C@@H]1OC(C)=O)[C@H]1O[C@@H]2C[C@](C)(O)[C@@H](OC(C)=O)CC[C@@]1(C)OC(=O)CCC as the molecule, how does the IC50 [1] read?
**A.** > 10 µM

**Q.** What about the inhibition at 10 µM [2] of the same molecule?
**A.** 16.8%

**Q.** What about the inhibition at 10 µM [3] of the same molecule?
**A.** 2.92%

**Q.** And the IC50 [4]?
**A.** > 10 µM

**Q.** Which IC50 [1] does the source give for CC(=O)O[C@H]1C[C@H](C(C)C)[C@@H]2[C@@H]([C@H]3C[C@](C)(O)[C@@H](O)CC[C@@](C)(OC(C)=O)[C@@H]2O3)[C@]1(O)CCl here?
**A.** > 10 µM

**Q.** What about the inhibition at 10 µM [2] of the same molecule?
**A.** 9.18%

**Q.** What about the inhibition at 10 µM [3] of the same molecule?
**A.** 3.37%

**Q.** What about the IC50 [4] of the same molecule?
**A.** > 10 µM

**Q.** Which IC50 [1] does the source give for C=C1[C@H]2[C@@H]([C@@H](C(C)C)C[C@@H]1O)[C@H]1O[C@@H]2C[C@](C)(O)[C@@H](OC(=O)Cc2ccccc2)CC[C@@]1(C)OC(=O)CCC here?
**A.** 3.13 µM

**Q.** What about the EC50 [5] of the same molecule?
**A.** 7.97 µM

**Q.** What about the EC50 [6] of the same molecule?
**A.** 4.35 µM

**Q.** And the inhibition at 10 µM [2]?
**A.** 89.2%

**Q.** And the inhibition at 10 µM [3]?
**A.** 81.6%

**Q.** And the IC50 [4]?
**A.** 2.92 µM

**Q.** What about the EC50 [7] of the same molecule?
**A.** 8.58 µM

**Q.** With C=C1[C@H]2[C@@H]([C@@H](C(C)C)[C@H](OC(C)=O)[C@@H]1O)[C@H]1O[C@@H]2C[C@](C)(O)[C@@H](O)CC[C@@]1(C)OC(=O)CCC as the molecule, how does the IC50 [1] read?
**A.** > 10 µM

**Q.** And the inhibition at 10 µM [2]?
**A.** 7.35%

**Q.** What about the inhibition at 10 µM [3] of the same molecule?
**A.** 1.17%

**Q.** And the IC50 [4]?
**A.** > 10 µM

**Q.** What does the source list for O=c1[nH]cc(F)c(=O)[nH]1 [FLUOROURACIL]?
**A.** EC50 [5]: 16.2 µM; EC50 [6]: 15.1 µM; EC50 [7]: 50.2 µM

**Q.** Which results are given for C=C1[C@H]2[C@@H]([C@H](C(C)C)[C@H](OC(C)=O)[C@@H]1O)[C@H]1O[C@@H]2C[C@](C)(O)[C@@H](OC(C)=O)CC[C@@]1(C)OC(=O)CCC?
**A.** IC50 [1]: > 10 µM; inhibition at 10 µM [2]: 6.47%; inhibition at 10 µM [3]: 10.5%; IC50 [4]: > 10 µM

**Q.** With C=C1C[C@H]2O[C@H]([C@H]3[C@@H]2C(=C)[C@@H](O)C[C@@H]3C(C)C)[C@](C)(OC(C)=O)CC[C@@H]1O as the molecule, how does the IC50 [1] read?
**A.** > 10 µM

**Q.** And the inhibition at 10 µM [2]?
**A.** 0.62%

**Q.** And the inhibition at 10 µM [3]?
**A.** 3.2%

**Q.** What about the IC50 [4] of the same molecule?
**A.** > 10 µM

**Q.** Which IC50 [1] does the source give for C=C1[C@H]2[C@@H]([C@@H](C(C)C)C[C@@H]1O)[C@H]1O[C@@H]2C[C@](C)(O)[C@@H](O)CC[C@@]1(C)OC(C)=O here?
**A.** > 10 µM

**Q.** And the inhibition at 10 µM [2]?
**A.** 11.6%

**Q.** What about the inhibition at 10 µM [3] of the same molecule?
**A.** 7.14%

**Q.** And the IC50 [4]?
**A.** > 10 µM

**Q.** With C=C1[C@H]2[C@H]([C@H]3O[C@@H]2C[C@](C)(O)[C@@H](OC(C)=O)CC[C@@]3(C)OC(C)=O)[C@H](C(C)C)C[C@@H]1O as the molecule, how does the IC50 [1] read?
**A.** > 10 µM

**Q.** What about the inhibition at 10 µM [2] of the same molecule?
**A.** 7.33%

**Q.** And the inhibition at 10 µM [3]?
**A.** 14.7%

**Q.** What about the IC50 [4] of the same molecule?
**A.** > 10 µM

**Q.** Which IC50 [1] does the source give for CC(=O)O[C@H]1C[C@H](C(C)C)[C@@H]2[C@@H]([C@H]3C[C@](C)(O)[C@@H](OC(C)=O)CC[C@@](C)(OC(C)=O)[C@@H]2O3)[C@]1(O)CCl here?
**A.** > 10 µM

**Q.** And the inhibition at 10 µM [2]?
**A.** -1.19%

**Q.** What about the inhibition at 10 µM [3] of the same molecule?
**A.** 8.92%

**Q.** And the IC50 [4]?
**A.** > 10 µM

**Q.** What does the source list for CC(=O)O[C@H]1[C@H](C(C)C)[C@@H]2[C@@H]([C@H]3C[C@](C)(O)[C@@H](OC(C)=O)CC[C@@](C)(OC(C)=O)[C@@H]2O3)[C@](O)(CCl)[C@H]1OC(C)=O?
**A.** IC50 [1]: > 10 µM; inhibition at 10 µM [2]: 6.42%; inhibition at 10 µM [3]: 9.36%; IC50 [4]: > 10 µM
